These results are taken from ChEMBL document CHEMBL4680125, “Synthesis and bioevaluation of 1-phenylimidazole-4-carboxylic acid derivatives as novel xanthine oxidoreductase inhibitors” (Eur J Med Chem, 2020).

Data set [1] in a line: Toxicity in ICR mouse model of xanthine/potassium oxonate-induced hyperuricemia assessed as creatinine level at 5 mg/kg, ig qd treated subsequently for 7 days relative to control. Type of data set: organism-based. The conditions noted are these: in vivo, po, 168 h, time 7 day. In a few lines:
(§1)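 Long-term model in ICR mice: potassium oxonate 250 mg/kg s.c. plus hypoxanthine 150 mg/kg i.p. at 9:00 AM, once daily for 7 days. Compound dosed intragastrically at 5 mg/kg (0.5% CMC-Na suspension) at 10:00 AM for 7 days. Serum obtained by centrifugation at 4000 r/min for 10 min and stored at −80 °C. Uric acid, creatinine and urea nitrogen measured with diagnostic kits; n = 8.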

Data set [2] concerns Mus musculus. In words: Hypouricemic activity in ICR mouse model of xanthine/potassium oxonate-induced acute hyperuricemia assessed as decrease in serum uric acid level at 5 mg/kg, ig relative to control. The conditions noted are these: TDE = time-dependent effect. Type of data set: functional, organism-based. A digest of the protocol:
(§2)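 ICR mice (18–22 g), acclimatized ≥1 week. Acute hyperuricemia induced by potassium oxonate 250 mg/kg s.c. plus hypoxanthine 400 mg/kg i.p., both in saline. Baseline tail blood taken at 1 h, then compound given intragastrically at 5 mg/kg as a suspension in 0.5% CMC-Na; model group received vehicle. […] Mean ± S.D.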

Data set [3] concerns Mus musculus. The data set is described as follows: Hypouricemic activity in ICR mouse model of xanthine/potassium oxonate-induced long term hyperuricemia assessed as decrease in serum uric acid level at 5 mg/kg, ig qd treated subsequently for 7 days relative to control. Conditions: time 7.0 day. Format: functional, organism-based. A digest of the protocol:
as §1

Data set [4] concerns Mus musculus. In words: Hypouricemic activity in ICR mouse model of xanthine/potassium oxonate-induced acute hyperuricemia assessed as decrease in serum uric acid level at 5 mg/kg, ig measured after 4 hrs relative to control. Type of data set: functional, organism-based. In a few lines:
as §2

Data set [5] deals with Xanthine dehydrogenase/oxidase (Bos taurus, UniProt P80457). In words: Inhibition of bovine xanthine oxidase assessed as reduction in uric acid formation using xanthine as substrate incubated for 3 mins by microplate assay.
Chain of Xanthine dehydrogenase/oxidase (P80457 whole entry): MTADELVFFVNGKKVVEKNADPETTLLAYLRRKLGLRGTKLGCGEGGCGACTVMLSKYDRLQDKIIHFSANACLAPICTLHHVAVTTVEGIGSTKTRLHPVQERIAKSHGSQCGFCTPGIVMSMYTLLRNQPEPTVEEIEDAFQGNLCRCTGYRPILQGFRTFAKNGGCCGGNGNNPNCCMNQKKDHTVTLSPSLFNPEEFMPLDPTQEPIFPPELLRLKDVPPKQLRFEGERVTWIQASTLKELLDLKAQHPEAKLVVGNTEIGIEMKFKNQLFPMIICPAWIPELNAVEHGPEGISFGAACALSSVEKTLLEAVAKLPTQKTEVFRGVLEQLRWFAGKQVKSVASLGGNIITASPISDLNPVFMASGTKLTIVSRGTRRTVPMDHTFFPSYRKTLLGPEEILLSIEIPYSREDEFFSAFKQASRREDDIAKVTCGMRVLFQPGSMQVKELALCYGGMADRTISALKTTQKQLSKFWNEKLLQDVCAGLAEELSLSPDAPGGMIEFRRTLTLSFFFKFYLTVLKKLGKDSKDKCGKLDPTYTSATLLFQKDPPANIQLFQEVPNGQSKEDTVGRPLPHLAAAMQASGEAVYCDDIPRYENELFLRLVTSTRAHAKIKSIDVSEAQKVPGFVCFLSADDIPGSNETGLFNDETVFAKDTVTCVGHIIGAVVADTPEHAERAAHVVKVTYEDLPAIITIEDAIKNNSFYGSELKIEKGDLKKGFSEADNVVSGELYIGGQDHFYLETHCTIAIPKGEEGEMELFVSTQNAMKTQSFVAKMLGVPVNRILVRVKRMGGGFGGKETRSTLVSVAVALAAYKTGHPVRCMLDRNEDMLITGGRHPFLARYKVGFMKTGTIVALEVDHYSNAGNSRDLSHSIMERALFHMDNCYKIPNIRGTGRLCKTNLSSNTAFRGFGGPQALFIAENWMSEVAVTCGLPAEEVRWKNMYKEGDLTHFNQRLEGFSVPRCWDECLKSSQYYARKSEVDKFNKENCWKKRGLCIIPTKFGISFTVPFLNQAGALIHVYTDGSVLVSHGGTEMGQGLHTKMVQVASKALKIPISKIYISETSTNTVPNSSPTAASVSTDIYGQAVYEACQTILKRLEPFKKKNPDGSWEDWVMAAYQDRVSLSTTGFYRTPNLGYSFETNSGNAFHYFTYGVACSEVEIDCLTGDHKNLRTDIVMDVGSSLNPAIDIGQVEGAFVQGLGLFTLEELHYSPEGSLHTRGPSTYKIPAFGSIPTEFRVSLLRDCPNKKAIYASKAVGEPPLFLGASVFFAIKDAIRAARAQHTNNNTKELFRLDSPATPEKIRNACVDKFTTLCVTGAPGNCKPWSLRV
A short description of data set [6]: Toxicity in ICR mouse model of xanthine/potassium oxonate-induced hyperuricemia assessed as urea nitrogen level at 5 mg/kg, ig qd treated subsequently for 7 days relative to control. Format: organism-based. The conditions noted are these: in vivo, po, 168 h, time 7 day. A digest of the protocol:
as §1

pIC50: −log10 of the molar value. Activity calls are given as the source filed them. No cut-off for these calls is given here.

In the case of `N#Cc1cc(-n2cnc(C(=O)O)c2)ccc1N1CCCCCCC1`, the Activity result is “Toxic” in data set [1], “Tde” in the data set on Mus musculus [2] and “Toxic” in data set [6]. In addition, the outcome in the data set with Mus musculus [3] and in the data set on Mus musculus [4] was Active. Also, the negative logarithm of the IC50 (pIC50) (in general, the IC50 on a negative log10 scale, so that one unit is a factor of ten) in data set [5] is 8.10.
As for `CC(C)COc1ccc(-c2cn(C)c(C(=O)O)n2)cc1C#N`, the pIC50 in data set [5] was 5.67.
With `CC(C)Oc1ccc(-c2c[nH]c(C(=O)O)n2)cc1C#N`, the pIC50 in data set [5] was 6.12.
Turning to `CC(C)(C)COc1ccc(-n2cnc(C(=O)O)c2)cc1C#N`, the pIC50 in data set [5] is 7.17.
On the same count and under the same terms, the same measure for `COc1ccc(-c2ccc(-n3cnc(C(=O)O)c3)cc2C#N)cc1`: 7.46; for `CCC(CC)Oc1ccc(-n2cnc(C(=O)O)c2)cc1C#N`: 7.39.
The same measure, in the same setting: as for `CC1CCN(c2ccc(-n3cnc(C(=O)O)c3)cc2C#N)CC1`, the figure is 7.52; as for `CC(C)Oc1ccc(-n2cnc(C(=O)O)c2)cc1C#N`, 6.70.
Same read-out and setting: as for `CCOc1ccc(-n2cnc(C(=O)O)c2)cc1C#N`, the figure is 6.65.
For `CCOc1ccc(-c2c[nH]c(C(=O)O)n2)cc1C#N`, in data set [5], the negative logarithm of the IC50 (pIC50) is 6.02.
On the same count and under the same terms, as for `N#Cc1cc(-n2cnc(C(=O)O)c2)ccc1OC1CCCCC1`, the figure is 7.32.
Consider `CC(C)(C)c1ccc(-c2ccc(-n3cnc(C(=O)O)c3)cc2C#N)cc1`, for which the Activity entry is “Toxic” in data set [1], “Tde” in the data set on Mus musculus [2] and “Toxic” in data set [6]. Also, the outcome in the data set with Mus musculus [3] and in the data set with Mus musculus [4] was Active. Further, in data set [5], the pIC50 is 8.14.
Consider `N#Cc1cc(-n2cnc(C(=O)O)c2)ccc1OC1CCCC1`, for which the pIC50 in data set [5] is 7.20.
The same measure, in the same setting: as for `CCC(CC)COc1ccc(-n2cnc(C(=O)O)c2)cc1C#N`, the figure is 7.53; as for `N#Cc1cc(-c2c[nH]c(C(=O)O)n2)ccc1OC1CCCC1`, 6.41.
Same read-out and setting: as for `N#Cc1cc(-n2cnc(C(=O)O)c2)ccc1N1CCCC1`, the figure is 7.47; as for `CC(C)CN(C)c1ccc(-n2cnc(C(=O)O)c2)cc1C#N`, 7.57; as for `COc1cccc(-c2ccc(-n3cnc(C(=O)O)c3)cc2C#N)c1`, 7.13.
Turning to `CCC(C)Oc1ccc(-n2cnc(C(=O)O)c2)cc1C#N` (configuration not stated), the pIC50 in data set [5] is 7.13.
For `CC(C)COc1ccc(-c2c[nH]c(C(=O)O)n2)cc1C#N`, the negative logarithm of the IC50 (pIC50) in data set [5] is 6.29.
The same measure, in the same setting: the same measure for `N#Cc1cc(-n2cnc(C(=O)O)c2)ccc1N1CCCCC1`: 7.25.
Consider `CC(C)COc1ccc(-n2cnc(C(=O)O)c2)cc1C#N`, for which, in data set [5], the pIC50 is 7.02.
